Legend:
[1] = test system: Osteoclast; assay: In vitro bone resorption in isolated rabbit osteoclasts; type: functional, cell-based; settings: Oryctolagus cuniculus
Summary of the method: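 Bovine bone degraded by isolated rabbit osteoclasts; collagen degradation read by ELISA. 8-point dose–response curves; IC50 derived.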

[2] = target: Procathepsin L (Homo sapiens, UniProt P07711); assay: Inhibitory constant against human cathepsin L using Z-Phe-Arg-AMC substrate
Summary of the method: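 Recombinant human cathepsin L at 500 pM in 50 mM MES pH 5.5, 2.5 mM DTT, 2.5 mM EDTA, 10% DMSO. Enzyme preincubated with inhibitor (8 concentrations) 30 min at 21–24 °C. Reaction started with 10 μM Z-Phe-Arg-AMC; AMC fluorescence (ex 355/em 460 nm) over first ~5 min. Ki(app) fitted with Morrison tight-binding model.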

[3] = Maximum concentration in rat administered with 0.5 mg/kg, iv; type: ADME, organism-based; parameters: dose 0.5 mg/kg, route intravenous; settings: in vivo
[4] = Plasma clearance in rat administered with 0.5 mg/kg, iv; type: ADME, organism-based; parameters: dose 0.5 mg/kg, route intravenous
Summary of the method: (§1)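 Rats, three per study, cassette iv dosing of up to four compounds. Formulation DMSO (<20%), PEG 400 (<20%) and water at 0.5 mg/mL per compound, given at 1 mL/kg for 0.5 mg/kg per compound.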

[5] = test system: Rattus norvegicus; assay: Mean residence time in rat administered with 0.5 mg/kg, iv; type: functional, organism-based; parameters: dose 0.5 mg/kg; summary of the method: as §1
[6] = target: Cathepsin S (Homo sapiens, UniProt P25774); assay: Inhibitory constant against human cathepsin S using Z-Val-Val-Arg-AMC substrate
Summary of the method: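 Recombinant human cathepsin S at 500 pM in 50 mM MES pH 6.5, 2.5 mM β-mercaptoethanol, 2.5 mM EDTA, 100 mM NaCl, 0.001% BSA, 10% DMSO. 30 min enzyme–inhibitor preincubation at 21–24 °C, 8 inhibitor concentrations. Started with 60 μM Z-Val-Val-Arg-AMC; initial rates by AMC fluorescence (ex 355/em 460). Ki(app) by Morrison tight-binding fit.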

[7] = Volume of distribution in rat administered with 0.5 mg/kg, iv; type: ADME, organism-based; parameters: dose 0.5 mg/kg, route intravenous; settings: in vivo, read-out: Vss; summary of the method: as §1
[8] = target: Cathepsin K (Homo sapiens) (UniProt P43235); assay: Inhibitory constant against human cathepsin K using Z-Phe-Arg-AMC substrate
[9] = test system: Rattus norvegicus; assay: Terminal half-life in rat administered with 0.5 mg/kg, iv; type: functional, organism-based; parameters: dose 0.5 mg/kg; summary of the method: as §1
[10] = target: Cathepsin B (Homo sapiens, UniProt P07858); assay: Inhibitory constant against human cathepsin B using Boc-Leu-Lys-Arg-AMC substrate
[11] = Maximum concentration in rat administered with 10 mg/kg, po; type: ADME, organism-based; parameters: dose 10 mg/kg, route oral; settings: in vivo
Summary of the method: (§2)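 Single-compound rat PK: 0.5 mg/kg iv and 10 mg/kg oral. Bioavailability from oral versus iv exposure.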

[12] = organism: Rattus norvegicus; assay: Terminal half-life in rat; type: functional, organism-based
[13] = test system: Rattus norvegicus; assay: Oral bioavailability in rat; type: functional, organism-based; summary of the method: as §2
[14] = test system: Rhesus monkey; assay: Reduction of collagen breakdown products in ovariectomized rhesus monkey dosed at 15, 3 and 0.6 mg/kg, po; type: functional, Macaca mulatta; parameters: scale not given: the % may be the effect or the level left
Summary of the method: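 OVX rhesus monkeys (mean age 15 y, 3 y post-surgery): vehicle 1% carboxymethylcellulose po qd 2 days, then compound po qd 8–11 days at 15, 3 or 0.6 mg/kg, then 3 days vehicle. Controls on vehicle for 13 days. 24-h urine collected pre-dose, during dosing and 10–17 days after; urinary NTx normalized to creatinine (nM/mM).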

[15] = Maximum concentration in rat administered with 20 mg/kg, po; type: ADME, organism-based; parameters: dose 20 mg/kg, route oral; settings: in vivo
[16] = target: T1, Cathepsin K (Oryctolagus cuniculus, UniProt P43236); assay: Inhibitory constant against rabbit cathepsin K using Z-Phe-Arg-AMC substrate; settings: read-out: Ki app
T1 sequence (P43236 whole entry): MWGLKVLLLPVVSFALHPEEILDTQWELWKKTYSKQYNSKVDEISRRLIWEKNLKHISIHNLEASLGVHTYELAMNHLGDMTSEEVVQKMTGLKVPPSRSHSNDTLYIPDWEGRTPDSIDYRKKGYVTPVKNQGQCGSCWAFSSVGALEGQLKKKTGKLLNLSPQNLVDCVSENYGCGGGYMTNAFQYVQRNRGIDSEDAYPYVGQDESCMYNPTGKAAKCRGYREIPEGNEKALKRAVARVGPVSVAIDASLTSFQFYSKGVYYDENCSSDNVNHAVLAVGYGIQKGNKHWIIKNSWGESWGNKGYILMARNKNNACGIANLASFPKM

[17] = test system: Rattus norvegicus; assay: Time of peak concentration post-dose in rat administered with 10 mg/kg, po; type: functional, organism-based; parameters: dose 10 mg/kg; summary of the method: as §2
[18] = test system: Rattus norvegicus; assay: Terminal half-life in rat administered with 10 mg/kg, po; type: functional, organism-based; parameters: dose 10 mg/kg; summary of the method: as §2

Sequence of Procathepsin L (P07711 whole entry): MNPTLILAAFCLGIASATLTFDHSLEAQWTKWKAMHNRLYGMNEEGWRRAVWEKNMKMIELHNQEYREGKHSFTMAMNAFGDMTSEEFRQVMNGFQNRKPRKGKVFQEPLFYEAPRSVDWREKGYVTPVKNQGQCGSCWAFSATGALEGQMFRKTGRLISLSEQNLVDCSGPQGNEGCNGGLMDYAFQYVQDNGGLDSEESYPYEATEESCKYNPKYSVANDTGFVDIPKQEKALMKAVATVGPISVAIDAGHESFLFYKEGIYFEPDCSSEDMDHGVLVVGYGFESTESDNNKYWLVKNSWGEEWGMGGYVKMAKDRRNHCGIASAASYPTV
Sequence of Cathepsin S (P25774 whole entry): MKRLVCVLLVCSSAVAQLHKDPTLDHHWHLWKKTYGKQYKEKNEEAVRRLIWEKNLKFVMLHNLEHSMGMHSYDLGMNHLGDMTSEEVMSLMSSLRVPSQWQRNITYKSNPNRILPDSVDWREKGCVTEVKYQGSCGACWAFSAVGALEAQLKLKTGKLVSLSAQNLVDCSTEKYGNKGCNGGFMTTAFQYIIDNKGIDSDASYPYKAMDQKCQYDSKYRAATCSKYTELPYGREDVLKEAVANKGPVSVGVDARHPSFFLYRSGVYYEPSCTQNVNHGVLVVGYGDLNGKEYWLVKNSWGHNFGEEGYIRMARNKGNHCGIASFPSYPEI

| SMILES | IC50 [1] [nM] | Ki ([2]; read-out: Ki app) [nM] | Cmax [3] [nM] | clearance [4] [mL/min/kg] | MRT [5] [h] | Ki ([6]; read-out: Ki app) [nM] | Vd [7] [L/kg] | Ki ([8]; read-out: Ki app) [nM] | T1/2 [9] [h] | Ki ([10]; read-out: Ki app) [nM] | bioavailability [13] [%] | other results |
| --- | --- | --- | --- | --- | --- | --- | --- | --- | --- | --- | --- | --- |
| N#CCNC(=O)C1(NC(=O)c2ccc(-c3ccc(S(=O)(=O)N4CCNCC4)cc3)cc2)CCCCC1 | 20 | 430 | 1000 | 82 | 0.667 | 9100 | 3.29 | < 0.25 | 1.3 | 380 | – | – |
| CN1CCCC(Oc2ccc(-c3ccc(C(=O)NC4(C(=O)NCC#N)CCCCC4)cc3)cc2)C1 (centres undefined) | 10 | 2300 | 250 | 104 | 1.35 | 13000 | 8.46 | 0.67 | 1.5 | 870 | – | – |
| CC(C)(C)N1CCN(c2nc(-c3ccc(C(=O)NC4(C(=O)NCC#N)CCCCC4)cc3)cs2)CC1 | 1 | 8800 | – | – | – | 19000 | – | 0.29 | – | 910 | 44 | Cmax [11]: 800 nM; T1/2 [12]: 1.67 h |
| COCCN1CCC(Oc2ccc(-c3ccc(C(=O)NC4(C(=O)NCC#N)CCCCC4)cc3)cc2)CC1 | 21 | 1200 | 370 | 43 | 1.95 | 6200 | 3.27 | < 0.25 | 2.02 | 540 | – | – |
| N#CCNC(=O)C1(NC(=O)c2ccc(-c3csc(N4CCC(N5CCCCC5)CC4)n3)cc2)CCCCC1 | 3 | 8800 | – | – | – | 42000 | – | 0.45 | – | 690 | 35 | Cmax [11]: 360 nM; T1/2 [12]: 3.35 h |
| N#CCNC(=O)C1(NC(=O)c2ccc(-c3ccc(C4(F)CCNCC4)cc3)cc2)CCCCC1 | 35 | 900 | 660 | 37 | 0.8 | 7900 | 1.76 | < 0.25 | 0.783 | 280 | – | – |
| CN1CCN(c2nc(-c3ccc(C(=O)NC4(C(=O)NCC#N)CCCCC4)cc3)cs2)CC1 | 5 | 6000 | – | – | – | 47000 | – | 0.2 | – | 1000 | 68 | Activity [14]: 76%; Cmax [15]: 1400 nM; T1/2 [12]: 3.4 h; Ki [16]: 0.5 nM |
| CC(C)(C)N1CCN(c2ccc(-c3ccc(C(=O)NC4(C(=O)NCC#N)CCCCC4)cc3)cc2)CC1 | 13 | 11000 | – | 67 | 2.87 | 7900 | 11.2 | < 0.25 | 2.4 | 510 | – | – |
| N#CCNC(=O)C1(NC(=O)c2ccc(-c3csc(N4CCC(N5CCOCC5)CC4)n3)cc2)CCCCC1 | 3 | 16000 | – | – | – | 6400 | – | < 0.25 | – | 670 | 48 | Cmax [11]: 1700 nM; T1/2 [12]: 5.33 h |
| CC(C)(C)NC1CCN(c2ccc(-c3ccc(C(=O)NC4(C(=O)NCC#N)CCCCC4)cc3)cc2)CC1 | 40 | – | 360 | 84 | 2.17 | – | 10.7 | – | 1.93 | – | – | Ki ([2]; read-out: Ki): 1600 nM; Ki ([6]; read-out: Ki): 3900 nM; Ki ([8]; read-out: Ki): < 0.25 nM; Ki ([10]; read-out: Ki): 76000 nM |
| CN1CCC(Oc2ccc(-c3ccc(C(=O)NC4(C(=O)NCC#N)CCCCC4)cc3)cc2)CC1 | 20 | 5600 | 320 | 97 | 1.9 | 12000 | 11.1 | < 0.25 | 1.9 | 530 | – | – |
| N#CCNC(=O)C1(NC(=O)c2ccc(-c3ccc(OC4CCN(CCO)CC4)cc3)cc2)CCCCC1 | 59 | 9100 | 220 | 231 | 1.83 | 16000 | 25.3 | < 0.25 | 2.05 | 640 | – | – |
| N#CCNC(=O)C1(NC(=O)c2ccc(-c3csc(N4CC[C@@H](N)C4)n3)cc2)CCCCC1 | 52 | 7500 | 840 | – | 0.893 | 4500 | – | 1.4 | 0.883 | 3000 | – | – |
| N#CCNC(=O)C1(NC(=O)c2ccc(-c3ccc(N4CCNCC4)cc3)cc2)CCCCC1 | 77 | 7900 | 500 | 71 | 1.73 | 4900 | 7.23 | < 0.25 | 1.4 | 420 | 21 | Tmax [17]: 2 h; T1/2 [18]: 1.88 h |
| N#CCNC(=O)C1(NC(=O)c2ccc(-c3ccc(S(=O)(=O)N4CCN(CC(F)(F)F)CC4)cc3)cc2)CCCCC1 | 320 | 540 | 1200 | 40 | 0.65 | 5500 | 1.55 | 6.1 | 0.767 | 56000 | – | – |

— ChEMBL document CHEMBL1141198, “Design and synthesis of tri-ring P3 benzamide-containing aminonitriles as potent, selective, orally effective inhibitors of cathepsin K” (J Med Chem, 2005)
